OX1R antag-1 – OX1R (human) antagonism; O43613; OX1R-expressing cells, FRET antagonist read-out; inhibition, % at 6.6 µM; 1.8% of 330,000 active; in the data active = inhibition mostly above about 38%, no sharp cut-off; inactive = mostly below about 40%
GalR3 antag – blocks the human galanin receptor 3; 0.44% of 360,000 active; inhibition, % at 3 µM; HEK293 GalR3-CNG cAMP membrane potential fluorescence; galR3 body fused to GalR1 C-terminus; AID 651719;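 active = inhibition above the screen-wide average plus 3 SD, cut at about 13% in these data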;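 also: forskolin and galanin both at EC90 stimulate the cells; cAMP rise reported by CNG channel membrane potential dye signal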
Target sequence (O60755 1-299 limits assumed): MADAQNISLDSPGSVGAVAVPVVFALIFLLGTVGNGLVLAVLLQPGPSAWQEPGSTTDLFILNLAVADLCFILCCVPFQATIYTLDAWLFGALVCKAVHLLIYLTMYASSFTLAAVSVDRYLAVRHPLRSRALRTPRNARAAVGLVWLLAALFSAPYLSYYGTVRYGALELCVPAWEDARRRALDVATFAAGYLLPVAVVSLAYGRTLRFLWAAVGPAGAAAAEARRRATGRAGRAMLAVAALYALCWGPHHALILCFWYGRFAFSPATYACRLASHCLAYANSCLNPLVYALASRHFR
TAAR1 antag – human TAAR1 antagonism. Q96RJ0. CHO RD-HGA16 TAAR1, Fluo-8 calcium fluorescence, antagonist. inhibition, % at 3 µM. 1.5% of 360,000 active. AID 624466;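 active = inhibition above a per-plate cutoff, the mean inhibition of test compounds on that plate plus 3 SD, cut at about 49% in these data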
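System: CHO RD-HGA16 cells bearing hTAAR1. Reagent: EC80 β-phenethylamine stimulus. Schedule: seeding 17-24 h prior, 75-min 37 °C, 30-min RT dye loading. Signal: Fluo-8 intracellular calcium dye fluorescence, real-time kinetic reads. Read-out: % inhibition from peak post-agonist over basal fluorescence ratio. Benchmarks: vehicle wells and EC80 agonist wells. Replicates: n of 1.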
OX1R antag-2 – human HCRTR1 antagonism. 0.43% of 330,000 active. inhibition, % at 5 µM. O43613. CHO/OX1R cells, Fluo-8 calcium fluorescence, orexin A;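 active = inhibition above its plate's threshold, mean inhibition of all tested compounds on the plate plus 3 SD, cut at about 37% in these data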
CHO parental Ca – signal in parental CHO cells, OX1R antagonist counter-screen | parental CHO-K1, ATP-induced calcium, Fluo-8 fluorescence | inhibition, % at 5.6 µM | 0.63% of 330,000 active;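 active = inhibition above that plate's mean sample inhibition plus 3 SD, cut at about 26% in these data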
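Measured by: calcium-sensitive Fluo-8 fluorescence / Test system: CHO parental line / Controls: ATP-challenged DMSO wells low, unchallenged DMSO wells high / Measure: % inhibition / Compound: single nominal dose of 5.6 µM per compound / Replicates: single well per compound, no replicates / Reagent: ATP as calcium-mobilizing challenge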
TAAR1 agonist – human TAAR1 agonism; activation, % at 3 µM; CHO RD-HGA16 TAAR1, Fluo-8 calcium fluorescence; vehicle wells 0%, saturating PEA agonist 100%; Q96RJ0; 0.99% of 360,000 active;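 active = activation above the mean activation of all test compounds in the run plus 3 SD, cut at about 38% in these data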
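Test system: RD-HGA16 (CHO) cells co-expressing Gα16 and hTAAR1 | Doses: Single dose, 3 µM | Schedule: 17-24 h seeding, 75 min 37 °C dye, 30 min RT | Evaluation: % activation from peak over basal fluorescence ratio, DMSO-to-PEA scaled | Technique: Kinetic Fluo-8 calcium fluorescence | Benchmarks: Low control DMSO, high control PEA (EC100)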
A number is an active result; - = inactive; . = no result given. In the library only some 4.2% were active in any assay of this set; here they are far more common.

SMILES	OX1R antag-1	GalR3 antag	TAAR1 antag	OX1R antag-2	CHO parental Ca	TAAR1 agonist
OC[C@@H]1CN(Cc2ccc3c(c2)OCO3)C[C@H](n2cnc3c(N4CCN(c5ccccc5)CC4)ncnc32)O1	.	-	54.8	.	.	-
COc1cccc(-c2nn(C)c3sc(C(=O)N4CCOCC4)cc23)c1	-	-	-	-	-	-
Cc1ccc(Oc2ncnc(N)c2[N+](=O)[O-])cc1C	-	-	-	-	-	-
CCN(CC(=O)Nc1ccc(NC(C)=O)cc1)C(=O)c1ccc(N2CCC(C)CC2)c([N+](=O)[O-])c1	-	-	-	-	-	-
O=C(Nc1cccc2ccccc12)c1ccc([N+](=O)[O-])s1	-	-	-	-	-	-
CC1(C)N([O-])C(c2cccs2)=C[N+]1=O	-	-	-	-	29	-
O=C(CN1CCOCC1)N1CCN(c2ccc([N+](=O)[O-])cc2)CC1	75	-	-	-	-	-
O=C(O)CN1C(=O)/C(=C\c2cc([N+](=O)[O-])ccc2OCc2ccccc2Cl)SC1=S	-	-	-	-	-	-
O=C(c1ccc(CN2CCc3ccccc3C2)cc1)N1CCN(c2ccccc2)CC1	-	-	-	-	-	-
CC1=C/C(=C(/c2ccc(O)c(C)c2)c2ccccc2S(=O)(=O)O)C=CC1=O	-	-	-	-	-	-
Cn1cccc1C(=O)NC(=O)COC(=O)c1ccccc1O	-	-	-	-	-	-
O=C(Nc1cccnc1)c1ccc([N+](=O)[O-])s1	53	-	-	-	-	-
Fc1ccc(/C=C2\CCCC3=C2Nc2ncnn2C3c2ccc(F)cc2)cc1 (configuration not stated)	-	-	65	-	-	-
CCCN(CCC)CCNC(=O)C1CCN(S(=O)(=O)c2cccc3nsnc23)CC1	43	-	-	-	-	-
Cc1cccc(N(C)C(=O)CCS(=O)(=O)c2cccc3nonc23)c1	52	-	-	-	-	-
CCCCOc1ncnc2c1[nH]c1ccc(C)cc12	-	-	-	-	56	-
CC(C)(C)NCCC(O)c1cc(C(F)(F)F)nc2c(C(F)(F)F)cccc12 (configuration not stated)	.	-	-	.	.	38
Cc1ccccc1NS(=O)(=O)c1cccc(-c2nnc(-c3ccccc3)o2)c1	40	-	-	-	-	-
CCOc1ccc(N(C)c2ccc(/C=C3/SC(=S)NC3=O)cc2)cc1	-	-	59	33	26	-
N#C/C(=C(/O)c1ccccc1F)c1nc2cc(C(F)(F)F)ccc2s1	-	-	-	-	-	-
CSc1nc(C)cc(OCCNS(=O)(=O)c2ccc(C)cc2)n1	39	-	-	-	-	-
CC1(C(=O)N/N=C/c2ccc([N+](=O)[O-])o2)CC1(Br)Br (configuration not stated)	72.7	-	-	-	-	-
Cc1ccc(NC(=O)COc2ccccc2C(N)=O)cc1S(=O)(=O)N1CCCCCC1	-	-	-	53	-	-
Cc1cc(NC(=O)CSc2nnc(C3CC3)n2N)no1	-	-	-	-	-	-
CC(C)C(c1nnnn1Cc1ccc(F)cc1)N1CCC(C(N)=O)CC1 (configuration not stated)	-	-	-	-	-	-
SMILES	OX1R antag-1	GalR3 antag	TAAR1 antag	OX1R antag-2	CHO parental Ca	TAAR1 agonist
CCc1ccc(CN2CCC(C(=O)Nc3ccc(Oc4ccccc4)nc3)CC2)o1	-	-	-	-	-	-
Cc1[nH]c(SCC(=O)Nc2cc(S(C)(=O)=O)ccc2Cl)nc1Cc1ccccc1	-	-	-	-	-	-
N#Cc1cccc(NC(=O)COc2ccc(-n3ccnc3)cc2)c1	-	-	-	-	23.3	-
Cc1nn(-c2ccccc2)c(Cl)c1CN(C(=O)CCl)c1ccc(Cl)cc1	-	-	60	-	-	-
Nc1c(C(=O)O)sc2nc(-c3ccccc3)c3c(c12)CCCC3	-	-	-	-	-	-
N=C(N)c1ccc(/C=C/c2ccc(C(=N)N)cc2O)cc1	46	-	-	-	-	-
C=CC[C@H](CC(=O)N[C@H](CO)Cc1ccccc1)C(=O)N[C@@H](COC(=O)[C@H](CC=C)CC(=O)OC(C)(C)C)Cc1c[nH]c2ccccc12	-	-	60	-	-	-

Screens: PubChem, The Scripps Research Institute Molecular Screening Center
